This is an account of results in PMC10455042 (Biochemical engineering journal, 2023).

In series [1] the test system is Tau. Put plainly: Western blotting analysis of Tau levels in N2a cells treated with PROTACs. The format is cell-based. The settings on record: N2a cells pre-treated with 10 μM PYR-41 for one hour, then co-incubated with 200 μM peptide for 12 h; western blot. On the technique in general: A western blot detects proteins with antibodies after separation by electrophoresis.

Series [2] deals with N2a cells. Description: alamarBlue cell viability assay. In kind it is cell-based. Conditions: 24 h. Put shortly:
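N2a cells in MEM with 10% cosmic calf serum, plated at 1×10^4 cells/well two days before the assay, then PBS-washed. Exposed to increasing peptide concentrations (up to 200 µM) for 24 h at 37 °C, ECB-washed, then given alamarBlue in serum-free medium for 4 h at 37 °C. Fluorescence read at ex 532/[…], normalised to no-peptide control (F/C), triplicate average.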
Background: Resazurin is reduced to fluorescent resorufin, in cell work by metabolically active cells.

The nature of series [3]: Peptide degradation assay in N2a lysates. Conditions: 2 mg/mL N2a lysates, 37°C; HPLC, intact peptide. The format is in vitro ADME.
For series [4] the following is noted: flow cytometry; cited from earlier work.
For series [5] the following is noted: RWRWR peptide alone; cited from earlier work.

Where a SMILES comes first, the peptide text is derived from it. [ ]: non-standard residue; d: D form.

With `CC[C@H](C)[C@H](NC(=O)[C@H](Cc1c[nH]c2ccccc12)NC(=O)[C@H](CCCNC(=N)N)NC(=O)CNC(=O)[C@H]1CCCN1C(=O)[C@@H](NC(=O)[C@H](CCCNC(=N)N)NC(=O)[C@@H](NC(=O)[C@H](Cc1c[nH]c2ccccc12)NC(=O)[C@H](CCCNC(=N)N)NC(C)=O)C(C)C)C(C)C)C(=O)N[C@@H](CCCNC(=N)N)C(=O)N[C@@H](CCC(N)=O)C(=O)N[C@@H](Cc1ccc(O)cc1)C(=O)N[C@@H](CCC(N)=O)C(=O)N[C@@H](CCC(N)=O)C(=O)N[C@@H](Cc1ccc(O)cc1)C(=O)N[C@@H](CCC(N)=O)C(=O)N[C@@H](CC(=O)O)C(=O)N[C@@H](C)C(=O)N[C@H](C(=O)N[C@@H](C)C(=O)N[C@@H](CC(=O)O)C(=O)N[C@@H](CCC(=O)O)C(=O)N[C@@H](CCC(N)=O)C(=O)NCC(N)=O)[C@@H](C)O` [Peptide 2] (Ac-RWVRV[dP]GRWIRQYQQYQDATADEQG-NH2), the “Decrease in Tau signal on co-incubation with E1 inhibitor PYR-41” value in series [1] is reported as “decrease is negated”. For the same molecule, the “Effect on cell viability” value in series [2] is reported as “minimal effects on cell viability”. Also, the “Resistance to degradation in N2a lysates” value in series [3] is “more resistant to degradation than its unstructured counterpart Peptide 1”.

Regarding `CC[C@H](C)[C@H](NC(=O)[C@H](Cc1ccc(O)cc1)NC(=O)[C@@H]1CCCN1C(=O)[C@H](C)NC(=O)[C@H](CC(C)C)NC(=O)[C@H](C)NC(=O)[C@H](CO)NC(=O)CNC(=O)[C@H](CO)NC(=O)CNC(=O)CNC(=O)[C@H](CCC(N)=O)NC(=O)[C@H](CCC(=O)O)NC(=O)[C@H](CC(=O)O)NC(=O)[C@H](C)NC(=O)[C@@H](NC(=O)[C@H](C)NC(=O)[C@H](CC(=O)O)NC(=O)[C@H](CCC(N)=O)NC(=O)[C@H](Cc1ccc(O)cc1)NC(=O)[C@H](CCC(N)=O)NC(=O)[C@H](CCC(N)=O)NC(=O)[C@H](Cc1ccc(O)cc1)NC(C)=O)[C@@H](C)O)C(=O)N1CCC[C@H]1C(=O)N[C@H](CCCNC(=N)N)C(=O)N[C@H](CCCNC(=N)N)C(=O)N[C@H](CCCNC(=N)N)C(=O)N[C@H](CCCNC(=N)N)C(=O)N[C@H](CCCNC(=N)N)C(=O)N[C@H](CCCNC(=N)N)C(=O)N[C@H](CCCNC(=N)N)C(=O)N[C@H](CCCNC(=N)N)C(N)=O` [Peptide 1] (Ac-YQQYQDATADEQGGSGSALAPYIP[dR][dR][dR][dR][dR][dR][dR][dR]-NH2), the “Effect on cell viability” value in series [2] is reported as “minimal effects on cell viability”. Further, the “Uptake (previously published)” value in series [4] was “time-dependent uptake”.

With RWVRWpGRWIRQ [RWRWR], in series [5], the “Peptide remaining after 2 hours (previously reported)” value is given as “approximately 80%”.
